Columns and labels:
786-0 = assay: Cytotoxicity against human 786-0 cells after 48 hrs by SRB assay; type: functional; conditions: 786-0, 48 h
Summary of the method: (§1)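 NCI-60 five-dose screen: compounds dissolved in DMSO/H2O, tested at five 10-fold dilutions (10^-4 to 10^-8 M) for 48 h. Growth measured by sulforhodamine B optical density at time zero and after 48 h drug or vehicle exposure. Percentage growth calculated relative to control. GI50 is the molar concentration giving 50% reduction in net cell growth versus day-0 cell numbers.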

[1] = Cytotoxicity against human HCT15 cells after 48 hrs by SRB assay; type: functional; conditions: HCT-15, 48 h; summary of the method: as §1
[2] = Cytotoxicity against human HL-60(TB) cells after 48 hrs by SRB assay; type: functional; conditions: HL-60, 48 h; summary of the method: as §1
[3] = Cytotoxicity against human DU145 cells after 48 hrs by SRB assay; type: functional; conditions: DU-145, 48 h; summary of the method: as §1
A498 = assay: Cytotoxicity against human A498 cells after 48 hrs by SRB assay; type: functional; conditions: A498, 48 h; summary of the method: as §1
HT-29 = assay: Cytotoxicity against human HT-29 cells after 48 hrs by SRB assay; type: functional; conditions: HT-29, 48 h; summary of the method: as §1
[4] = Cytotoxicity against human SW620 cells after 48 hrs by SRB assay; type: functional; conditions: SW-620, 48 h; summary of the method: as §1
[5] = Cytotoxicity against human RXF393 cells after 48 hrs by SRB assay; type: functional; conditions: RXF 393, 48 h; summary of the method: as §1
[6] = Cytotoxicity against human SNB19 cells after 48 hrs by SRB assay; type: functional; conditions: SNB-19, 48 h; summary of the method: as §1
NCI-H226 = assay: Cytotoxicity against human NCI-H226 cells after 48 hrs by SRB assay; type: functional; conditions: NCI-H226, 48 h; summary of the method: as §1
[7] = Cytotoxicity against human SKOV3 cells after 48 hrs by SRB assay; type: functional; conditions: SK-OV-3, 48 h; summary of the method: as §1
[8] = Cytotoxicity against human HCT116 cells after 48 hrs by SRB assay; type: functional; conditions: HCT-116, 48 h; summary of the method: as §1
A549 = assay: Cytotoxicity against human A549 cells after 48 hrs by SRB assay; type: functional; conditions: A549, 48 h; summary of the method: as §1
MDA-MB-435 = assay: Cytotoxicity against human MDA-MB-435 cells after 48 hrs by SRB assay; type: functional; conditions: MDA-MB-435, 48 h; summary of the method: as §1
[9] = Cytotoxicity against human OVCAR3 cells after 48 hrs by SRB assay; type: functional; conditions: OVCAR-3, 48 h; summary of the method: as §1
[10] = Cytotoxicity against human BT549 cells after 48 hrs by SRB assay; type: functional; conditions: BT-549, 48 h; summary of the method: as §1
MCF7 = assay: Cytotoxicity against human MCF7 cells after 48 hrs by SRB assay; type: functional; conditions: MCF7, 48 h; summary of the method: as §1
[11] = Cytotoxicity against human SF539 cells after 48 hrs by SRB assay; type: functional; conditions: SF-539, 48 h; summary of the method: as §1
SK-MEL-28 = assay: Cytotoxicity against human SK-MEL-28 cells after 48 hrs by SRB assay; type: functional; conditions: SK-MEL-28, 48 h; summary of the method: as §1
MDA-MB-231 = assay: Cytotoxicity against human MDA-MB-231 cells after 48 hrs by SRB assay; type: functional; conditions: MDA-MB-231, 48 h; summary of the method: as §1
[12] = Cytotoxicity against human OVCAR5 cells after 48 hrs by SRB assay; type: functional; conditions: OVCAR-5, 48 h; summary of the method: as §1
[13] = Cytotoxicity against human Hs 578T cells after 48 hrs by SRB assay; type: functional; summary of the method: as §1
CCRF-CEM = assay: Cytotoxicity against human CCRF-CEM cells after 48 hrs by SRB assay; type: functional; summary of the method: as §1
SK-MEL-5 = assay: Cytotoxicity against human SK-MEL-5 cells after 48 hrs by SRB assay; type: functional; conditions: SK-MEL-5, 48 h; summary of the method: as §1
[14] = Cytotoxicity against human RPMI8226 cells after 48 hrs by SRB assay; type: functional; conditions: RPMI-8226, 48 h; summary of the method: as §1
SN12C = assay: Cytotoxicity against human SN12C cells after 48 hrs by SRB assay; type: functional; summary of the method: as §1
T47D = assay: Cytotoxicity against human T47D cells after 48 hrs by SRB assay; type: functional
Summary of the method: (§2)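 NCI-60 five-dose screen. Compounds dissolved in DMSO/H2O and tested at five 10-fold dilutions (10^-4 to 10^-8 M) for 48 h. Growth read by sulforhodamine B optical density at time zero and after 48 h of exposure to compound or vehicle. Percent growth calculated against control. GI50 is the molar concentration giving 50% reduction in net cell growth relative to cell number on day 0.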

M14 = assay: Cytotoxicity against human M14 cells after 48 hrs by SRB assay; type: functional; conditions: M14, 48 h; summary of the method: as §1
[15] = Cytotoxicity against human PC3 cells after 48 hrs by SRB assay; type: functional; conditions: PC-3, 48 h; summary of the method: as §1
[16] = Cytotoxicity against human MOLT4 cells after 48 hrs by SRB assay; type: functional; conditions: MOLT-4, 48 h; summary of the method: as §1
NCI-H23 = assay: Cytotoxicity against human NCI-H23 cells after 48 hrs by SRB assay; type: functional; conditions: NCI-H23, 48 h; summary of the method: as §1
[17] = Cytotoxicity against human OVCAR8 cells after 48 hrs by SRB assay; type: functional; conditions: OVCAR-8, 48 h; summary of the method: as §1
[18] = Cytotoxicity against human SNB75 cells after 48 hrs by SRB assay; type: functional; conditions: SNB-75, 48 h; summary of the method: as §1
[19] = Cytotoxicity against human LOXIMVI cells after 48 hrs by SRB assay; type: functional; conditions: LOX IMVI; summary of the method: as §1
[20] = Cytotoxicity against human Caki1 cells after 48 hrs by SRB assay; type: functional; conditions: CAKI-1, 48 h; summary of the method: as §1
MDA-MB-468 = assay: Cytotoxicity against human MDA-MB-468 cells after 48 hrs by SRB assay; type: functional; conditions: MDA-MB-468, 48 h; summary of the method: as §1
[21] = Cytotoxicity against human UO31 cells after 48 hrs by SRB assay; type: functional; conditions: UO-31, 48 h; summary of the method: as §2
[22] = Cytotoxicity against human SF268 cells after 48 hrs by SRB assay; type: functional; conditions: SF-268, 48 h; summary of the method: as §1
K562 = assay: Cytotoxicity against human K562 cells after 48 hrs by SRB assay; type: functional; conditions: K562, 48 h; summary of the method: as §1
U-251 = assay: Cytotoxicity against human U251 cells after 48 hrs by SRB assay; type: functional; conditions: U-251, 48 h; summary of the method: as §2
NCI-H522 = assay: Cytotoxicity against human NCI-H522 cells after 48 hrs by SRB assay; type: functional; conditions: NCI-H522, 48 h; summary of the method: as §1
NCI-H460 = assay: Cytotoxicity against human NCI-H460 cells after 48 hrs by SRB assay; type: functional; conditions: NCI-H460, 48 h; summary of the method: as §1
[23] = Cytotoxicity against human NCI-ADR-RES cells after 48 hrs by SRB assay; type: functional; summary of the method: as §1
SK-MEL-2 = assay: Cytotoxicity against human SK-MEL-2 cells after 48 hrs by SRB assay; type: functional; conditions: SK-MEL-2, 48 h; summary of the method: as §1
KM12 = assay: Cytotoxicity against human KM12 cells after 48 hrs by SRB assay; type: functional; conditions: KM12, 48 h; summary of the method: as §1
[24] = Cytotoxicity against human TK10 cells after 48 hrs by SRB assay; type: functional; conditions: TK-10, 48 h; summary of the method: as §2
[25] = Cytotoxicity against human HCC2998 cells after 48 hrs by SRB assay; type: functional; conditions: HCC 2998, 48 h; summary of the method: as §1
SR = assay: Cytotoxicity against human SR cells after 48 hrs by SRB assay; type: functional; summary of the method: as §1
ACHN = assay: Cytotoxicity against human ACHN cells after 48 hrs by SRB assay; type: functional; summary of the method: as §1
[26] = Cytotoxicity against human OVCAR4 cells after 48 hrs by SRB assay; type: functional; conditions: OVCAR-4, 48 h; summary of the method: as §1
Tubulin = Tubulin (Sus scrofa, UniProt P02554+P02550); assay: Inhibition of porcine brain tubulin polymerization by spectrophotometric analysis
Summary of the method: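 Tubulin at 4 mg/mL in cold 80 mM PIPES pH 6.9 with 2 mM MgCl2, 0.5 mM EGTA, GTP and 10% glycerol. Compound (added as 10x stock in 50% DMSO) or DMSO was preincubated 2 min at 37 °C in a prewarmed plate. Cold tubulin was then added, and polymerization at 37 °C was followed by A340 over time. Dose-response, mean ± s.d., n=3.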

[27] = Cytotoxicity against human COLO205 cells after 48 hrs by SRB assay; type: functional; conditions: COLO 205, 48 h; summary of the method: as §1
[28] = Cytotoxicity against human UACC62 cells after 48 hrs by SRB assay; type: functional; conditions: UACC-62, 48 h; summary of the method: as §2
[29] = Cytotoxicity against human UACC257 cells after 48 hrs by SRB assay; type: functional; conditions: UACC-257, 48 h; summary of the method: as §2
[30] = Cytotoxicity against human SF295 cells after 48 hrs by SRB assay; type: functional; conditions: SF-295, 48 h; summary of the method: as §1

## COc1cc(-c2n[nH]nc2-c2c[nH]c3ccccc23)cc(OC)c1OC
786-0
  GI50: 35 nM
[1]
  GI50: 35 nM
[2]
  GI50: 46 nM
[3]
  GI50: 90 nM
A498
  GI50: 35 nM
HT-29
  GI50: 33 nM
[4]
  GI50: 43 nM
[5]
  GI50: 164 nM
[6]
  GI50: 61 nM
NCI-H226
  GI50: 390 nM
[7]
  GI50: 42 nM
[8]
  GI50: 41 nM
A549
  GI50: 90 nM
MDA-MB-435
  GI50: 14 nM
[9]
  GI50: 33 nM
[10]
  GI50: 28 nM
MCF7
  GI50: 29 nM
[11]
  GI50: 31 nM
SK-MEL-28
  GI50: 112 nM
MDA-MB-231
  GI50: 89 nM
[12]
  GI50: 381 nM
[13]
  GI50: 42 nM
CCRF-CEM
  GI50: 48 nM
SK-MEL-5
  GI50: 43 nM
[14]
  GI50: 90 nM
SN12C
  GI50: 1390 nM
T47D
  GI50: 48 nM
M14
  GI50: 36 nM
[15]
  GI50: 44 nM
[16]
  GI50: 160 nM
NCI-H23
  GI50: 270 nM
[17]
  GI50: 1160 nM
[18]
  GI50: 30 nM
[19]
  GI50: 71 nM
[20]
  GI50: 44 nM
MDA-MB-468
  GI50: 42 nM
[21]
  GI50: 87 nM
[22]
  GI50: 71 nM
K562
  GI50: 53 nM
U-251
  GI50: 59 nM
NCI-H522
  GI50: 21 nM
NCI-H460
  GI50: 42 nM
[23]
  GI50: 34 nM
SK-MEL-2
  GI50: 30 nM
KM12
  GI50: 45 nM
[24]
  GI50: 1390 nM
[25]
  GI50: 440 nM
SR
  GI50: 90 nM
ACHN
  GI50: 43 nM
[26]
  GI50: 1160 nM
Tubulin
  IC50: 18500 nM
[27]
  GI50: 34 nM
[28]
  GI50: 43 nM
[29]
  GI50: 13900 nM
[30]
  GI50: 32 nM
